How the values were obtained:
[1] = target: T1, Histone deacetylase 8 (Homo sapiens) (UniProt Q9BY41); experiment: Inhibition of human recombinant full-length C-terminal His-tagged HDAC8 expressed in baculovirus infected Sf9 insect cell assessed as remaining activity at 4 x 10^-7 M preincubated for 15 mins followed by HDAC-Glo substrate addition measured after 30 mins by fluorimetric method rel;ative to control
T1 sequence (whole entry): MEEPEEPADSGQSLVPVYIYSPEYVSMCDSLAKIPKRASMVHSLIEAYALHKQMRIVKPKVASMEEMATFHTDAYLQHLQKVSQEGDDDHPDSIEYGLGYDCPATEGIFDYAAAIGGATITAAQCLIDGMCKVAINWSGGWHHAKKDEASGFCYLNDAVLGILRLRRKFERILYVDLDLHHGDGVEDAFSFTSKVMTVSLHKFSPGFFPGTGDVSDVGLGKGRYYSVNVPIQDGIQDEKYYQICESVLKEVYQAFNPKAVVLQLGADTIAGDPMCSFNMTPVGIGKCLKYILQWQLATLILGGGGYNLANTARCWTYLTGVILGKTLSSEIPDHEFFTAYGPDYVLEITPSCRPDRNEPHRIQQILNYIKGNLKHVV
In short: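 Recombinant HDAC8 (75 ng) preincubated 15 min at RT with inhibitor in DMSO in HDAC-Glo buffer. HDAC-Glo reagent added and luminescence read 30 min later. Background taken from a reaction without enzyme; activity as % of DMSO control.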

[2] = target: T2, Histone deacetylase (Homo sapiens) (UniProt Q13547+O15379+Q9UBN7+Q92769+Q9UQL6+Q8WUI4+Q9BY41+Q96DB2+P56524+Q9UKV0+Q969S8); experiment: Inhibition of HDAC in human HeLa-S3 cell lysates assessed as residual activity at 3 x 10^-6 M preincubated for 15 mins followed by HDAC-Glo substrate addition measured after 35 mins by […] relative to control; format: protein assay
[3] = target: Histone deacetylase 2 (Homo sapiens) (UniProt Q92769); experiment: Inhibition of HDAC2 in human HeLa-S3 cell lysates assessed as remaining activity at […] preincubated for 15 mins followed by HDAC-Glo substrate addition measured after 30 to 40 mins by […] relative to control
[4] = target: Histone deacetylase 2 (Homo sapiens) (UniProt Q92769); experiment: Inhibition of HDAC2 in human HeLa-S3 cell lysates assessed as remaining activity at 1.6 x 10^-5 M preincubated for 15 mins followed by HDAC-Glo substrate addition measured after 30 to 40 mins by […] relative to control
In short: (§1)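 Same antibody-capture format as the other class I isoforms. HeLa-S3 lysate added at 100 μg/mL for HDAC1 and HDAC2, 1 h at 4 °C, then washed. Inhibitor in DMSO preincubated 15 min at RT; HDAC-Glo reagent added and luminescence read after 30-40 min. Concentrations are final. Signal corrected against a well without antibody; activity expressed as % of DMSO control.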

[5] = target: Histone deacetylase 3 (Homo sapiens) (UniProt O15379); experiment: Inhibition of HDAC3 in human HeLa-S3 cell lysates assessed as remaining activity at 4 x 10^-6 M preincubated for 15 mins followed by HDAC-Glo substrate addition measured after 30 to 40 mins by fluorimetric method relative to control
In short: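 Antibody-capture (ELISA-type) assay: HDAC antibody coated in carbonate/bicarbonate buffer pH 9.4, wells blocked with 5% milk in TBST. HeLa-S3 lysate added at 1 mg/mL for HDAC3, 1 h at 4 °C, then washed. Inhibitor in DMSO preincubated 15 min at RT in HDAC-Glo buffer. HDAC-Glo reagent added, luminescence read after 30-40 min. Concentrations are final. Background = no-antibody well; activity given as % of DMSO control.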

[6] = target: T2, Histone deacetylase (Homo sapiens); experiment: Inhibition of HDAC in human HeLa-S3 cell lysates assessed as residual activity at 1.25 x 10^-5 M preincubated for 15 mins followed by HDAC-Glo substrate addition measured after 35 mins by […] relative to control; format: protein assay
U-937 [7] = experiment: Cytotoxicity against human U937 cells assessed as decrease in cell viability after 44 hrs by MTT assay; format: functional, cell-based; conditions: Homo sapiens, U-937, 44 h
U-937 [8] = experiment: Cytotoxicity against human U937 cells assessed as cell viability at 3.2 x 10^-5 M after 44 hrs by MTT assay relative to control; format: functional; conditions: U-937, 44 h, read-out: Activity
U-937 [9] = experiment: Cytotoxicity against human U937 cells assessed as cell viability at 1.6 x 10^-5 M after 44 hrs by MTT assay relative to control; format: functional; conditions: U-937, 44 h, read-out: Activity
U-937 [10] = experiment: Cytotoxicity against human U937 cells assessed as cell viability at 4 x 10^-6 M after 44 hrs by MTT assay relative to control; format: functional; conditions: U-937, 44 h, read-out: Activity
U-937 [11] = experiment: Cytotoxicity against human U937 cells assessed as cell viability at 2 x 10^-6 M after 44 hrs by MTT assay relative to control; format: functional; conditions: U-937, 44 h, read-out: Activity
Jurkat = experiment: Cytotoxicity against human Jurkat cells assessed as cell viability at 10 uM after 44 hrs by MTT assay relative to control; format: functional; conditions: read-out: Activity
[12] = target: Histone deacetylase 2 (Homo sapiens) (UniProt Q92769); experiment: Inhibition of HDAC2 in human HeLa-S3 cell lysates assessed as remaining activity at 1.25 uM preincubated for 15 mins followed by HDAC-Glo substrate addition measured after 30 to 40 mins by […] relative to control; in short: as §1

Sequence of Histone deacetylase 2 (Homo sapiens) (Q92769 whole entry, canonical isoform): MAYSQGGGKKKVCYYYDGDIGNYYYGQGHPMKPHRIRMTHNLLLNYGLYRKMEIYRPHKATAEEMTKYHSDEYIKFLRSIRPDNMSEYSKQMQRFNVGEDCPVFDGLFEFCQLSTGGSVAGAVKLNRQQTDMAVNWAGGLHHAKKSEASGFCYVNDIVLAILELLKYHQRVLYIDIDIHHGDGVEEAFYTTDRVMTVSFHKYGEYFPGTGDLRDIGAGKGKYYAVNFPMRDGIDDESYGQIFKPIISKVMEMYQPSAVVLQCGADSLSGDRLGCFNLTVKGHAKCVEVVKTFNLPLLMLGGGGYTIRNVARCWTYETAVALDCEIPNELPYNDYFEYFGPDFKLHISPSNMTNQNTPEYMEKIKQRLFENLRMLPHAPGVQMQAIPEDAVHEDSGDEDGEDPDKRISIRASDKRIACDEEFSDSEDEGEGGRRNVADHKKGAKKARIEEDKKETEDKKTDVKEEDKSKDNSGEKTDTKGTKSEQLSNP
Sequence of Histone deacetylase 3 (Homo sapiens) (O15379 whole entry): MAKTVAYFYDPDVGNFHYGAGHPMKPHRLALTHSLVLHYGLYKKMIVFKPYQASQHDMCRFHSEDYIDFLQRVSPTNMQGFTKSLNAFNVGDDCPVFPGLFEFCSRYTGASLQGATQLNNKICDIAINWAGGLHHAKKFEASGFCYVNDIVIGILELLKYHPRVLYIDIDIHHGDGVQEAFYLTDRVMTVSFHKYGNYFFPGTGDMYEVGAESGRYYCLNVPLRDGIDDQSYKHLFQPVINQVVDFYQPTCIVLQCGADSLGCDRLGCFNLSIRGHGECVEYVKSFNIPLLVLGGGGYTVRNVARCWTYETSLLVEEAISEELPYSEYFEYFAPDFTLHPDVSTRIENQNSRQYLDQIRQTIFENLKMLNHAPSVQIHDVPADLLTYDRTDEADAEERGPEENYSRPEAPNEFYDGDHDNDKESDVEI

## O=C(CC[C@H](CCCC(=O)Nc1ccccc1)Cc1ccccc1)NO
[1]
  Activity: 28%

## CCC(CCCC(=O)Nc1ccccc1)CCC(=O)NO (stereo unspecified)
[2]
  Activity: 92%
[3]
  Activity: 87%
[4]
  Activity: 23%
[5]
  Activity: 64%
[1]
  Activity: 25%

## O=C(CCC(CCCC(=O)Nc1ccccc1)Cc1ccccc1)NO (racemic)
[6]
  Activity: 88%
U-937 [7]
  EC50: 28 µM
U-937 [8]
  viability at 32 µM: 49%
U-937 [9]
  viability at 16 µM: 69%
U-937 [10]
  viability at 4 µM: 74%
U-937 [11]
  viability at 2 µM: 80%
Jurkat
  viability at 10 µM: 97%

## CCCCCCC(CCCC(=O)Nc1ccccc1)CCC(=O)NO (stereo unspecified)
[6]
  Activity: 87%
[12]
  Activity: 101%
U-937 [7]
  EC50: 16 µM
U-937 [8]
  viability at 32 µM: 28%
U-937 [9]
  viability at 16 µM: 37%
U-937 [10]
  viability at 4 µM: 108%
U-937 [11]
  viability at 2 µM: 106%
Jurkat
  viability at 10 µM: 39%
